Tests used:
[1] = molecular target: Sigma non-opioid intracellular receptor 1 (Homo sapiens, UniProt Q99720); test: Binding affinity to sigma1 receptor
Procedure, shortened: (§1)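 Radioligand competition binding with at least six test-compound concentrations, each run in triplicate. Incubations were stopped by rapid filtration through filters presoaked 2 h in 0.5% aqueous polyethylenimine, and bound radioactivity was counted by solid scintillation. IC50 came from non-linear regression and Ki from the Cheng–Prusoff equation. Values are mean ± SEM of three independent experiments.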

[2] = Binding affinity to sigma2 receptor; procedure, shortened: as §1
[3] = Binding affinity to NMDA receptor ifenprodil binding site; procedure, shortened: as §1

Sequence of Sigma non-opioid intracellular receptor 1 (Q99720 whole entry): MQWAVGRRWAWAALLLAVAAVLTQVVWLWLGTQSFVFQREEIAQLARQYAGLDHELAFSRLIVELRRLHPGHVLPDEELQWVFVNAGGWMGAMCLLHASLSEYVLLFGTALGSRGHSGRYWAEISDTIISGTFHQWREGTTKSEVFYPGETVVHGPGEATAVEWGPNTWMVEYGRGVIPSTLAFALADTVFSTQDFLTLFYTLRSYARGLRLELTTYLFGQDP

| Structure (SMILES) | Ki [1] [µM] | Ki [2] [µM] | Ki [3] [µM] |
| --- | --- | --- | --- |
| c1ccc(C2(c3ccccc3)OCC(C3CCCCN3)O2)cc1 (racemic) [DIOXADROL] | > 0.8 | > 1 | > 1 |
| OC1CCNC(C2COC(c3ccccc3)(c3ccccc3)O2)C1 (racemic) | > 0.8 | > 1 | > 1 |
| FC1CCNC(C2COC(c3ccccc3)(c3ccccc3)O2)C1 (racemic) | > 0.8 | > 1 | > 1 |

Further lines, results first:

| Ki [1] [µM] | Ki [2] [µM] | Ki [3] [µM] | Structure (SMILES) |
| --- | --- | --- | --- |
| > 0.8 | > 1 | > 1 | FC1(F)CCNC(C2COC(c3ccccc3)(c3ccccc3)O2)C1 (racemic) |
| > 0.8 | > 1 | > 1 | O=C1CCNC(C2COC(c3ccccc3)(c3ccccc3)O2)C1 (racemic) |
